According to PMC4428392 (Anti-Cancer Agents in Medicinal Chemistry, 2014):
Values joined by “and” are separate entries in the source; they are usually repeats but may differ in a detail not shown here. Equal entries are not always repeated. Where two headings read alike, the source gives them in different places.

Columns and labels:
Format in all cases: cell-based, Human
NCI-H460 = experiment: MTT cytotoxicity assay in normoxia and hypoxia, NCI-H460; conditions: for IC50: Homo sapiens; for HCR = IC50 (aerobic)/IC50 (hypoxia): NCI-H460
How it was run: (§1)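 MCF-7 and HCT-116 were grown in DMEM; NCI-H460 in RPMI 1640 plus 10 mM HEPES; all media had 10% FBS, pyruvate and 1.5 g/L bicarbonate. Cells were seeded at 20000/well and grown 24 h at 20% O2, 5% CO2, 37 °C. Serial compound concentrations were then given for 24 h in normoxia, or for 6 h hypoxia (3% O2) followed by 18 h normoxia. MTT was read at 545 nm. IC50 came from linear regression of % inhibition versus log concentration, and HCR = IC50 normoxia/IC50 hypoxia.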

[1] = system: caspase 3/7 in HCT-116 cells; experiment: Caspase 3/7 activity; conditions: 30 µM, 24 h; for level of active caspase 3/7: HCT-116, hypoxia, solvent control 7%; for effect on level of active caspase 3/7: HCT-116, normoxia
How it was run: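 HCT-116 cells were exposed to test compound at 30 µM for 24 h in normoxia or hypoxia. Cells were harvested, washed in PBS, centrifuged (350 g, 5 min) and stained with a FAM-FLICA caspase-3/7 inhibitor kit. Active caspase 3/7 was measured by flow cytometry. Data are mean ± SEM, n=3, compared with solvent control by one-way ANOVA with Tukey post hoc test.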

[2] = system: cleaved PARP in HCT-116 cells; experiment: Level of cleaved PARP by flow cytometry; conditions: HCT-116, hypoxia, 30 µM, 24 h
HCT-116 = experiment: MTT cytotoxicity assay in normoxia and hypoxia, HCT-116; conditions: for IC50: Homo sapiens
How it was run: as §1

γ-H2AX in HCT-116 cells = experiment: Level of γ-H2AX by flow cytometry; conditions: 30 µM, 24 h
HCT-116 cells [3] = experiment: ROS analysis by flow cytometry
How it was run: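 HCT-116 cells were treated with test compound at 15 or 30 µM in normoxia or hypoxia (24 h per methods; legend states 18 h). They were stained with CM-H2DCFDA for 45 min, collected, and analysed on a FACSCalibur flow cytometer. Fluorescence was normalised to solvent control; mean ± SEM, n=3.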

MCF-7 = experiment: MTT cytotoxicity assay in normoxia and hypoxia, MCF-7
How it was run: as §1

[4] = system: γ-H2AX and cleaved PARP in HCT-116 cells; experiment: Dual-parameter γ-H2AX and cleaved PARP flow cytometry; conditions: 30 µM, 24 h
[5] = system: co-cultured HUVECs and fibroblasts; experiment: In vitro tube formation test; conditions: 2 μM, 11 days
How it was run: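 HUVECs were co-cultured with fibroblasts for 11 days in basal medium, solvent-control medium (0.2% DMSO), or solvent medium with test compound at 2 or 20 μM. Medium ± compound was renewed every 3 days, and suramin served as the kit positive control. HUVECs were stained with anti-CD31, and tube area, length, joints and paths were measured by image analyzer over 5 fields. Quadruplicate wells; mean ± SEM, n=4.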

HCT-116 cells [6] = experiment: Cell cycle assay by flow cytometry; conditions: 24 h
[7] = NCI-H460, 24 h, read-out: Cytotoxicity (IC50) NCI-H460 N
[8] = NCI-H460, read-out: Cytotoxicity (IC50) NCI-H460 H
[9] = HCT-116, 24 h, read-out: Cytotoxicity (IC50) HCT-116 N
[10] = HCT-116, read-out: Cytotoxicity (IC50) HCT-116 H

[O-][n+]1nc(NCCNc2n[n+]([O-])c3ccccc3[n+]2[O-])nc2ccccc21 [Compound 9a, 3-(2-(1-Oxido-1,2,4-benzotriazin-3-yl)aminoethylamino)-1,2,4-benzotriazine-1,4-dioxide]
IC50 (NCI-H460; [7]): 43.7 ± 12.5 µM
IC50 (NCI-H460; [8]): 17.5 ± 4.3 µM
HCR = IC50 (aerobic)/IC50 (hypoxia) (NCI-H460): 2.5
level of active caspase 3/7 [1]: ~55%
effect on level of active caspase 3/7 [1]: no apparent effect
cleaved PARP [2]: ~45%
HCR = hypoxic cytotoxicity ratio IC50 (aerobic)/IC50 (hypoxic) (HCT-116; HCT-116): 3.7
IC50 (HCT-116; [9]): 66.3 ± 16.5 µM
IC50 (HCT-116; [10]): 18.1 ± 2.6 µM
expression of γ-H2AX (γ-H2AX in HCT-116 cells; HCT-116, hypoxia, solvent control 4%): around 30%
effect on expression of γ-H2AX (γ-H2AX in HCT-116 cells; HCT-116, normoxia): no significant effect
increase of ROS relative to control medium (HCT-116 cells [3]; HCT-116, hypoxia, 15 µM): 46 fold
increase of ROS relative to control medium (HCT-116 cells [3]; HCT-116, hypoxia, 30 µM): 60 fold
increase of ROS relative to control medium (HCT-116 cells [3]; HCT-116, normoxia, 15 µM): 3.4 fold
increase of ROS relative to control medium (HCT-116 cells [3]; HCT-116, normoxia, 30 µM): 5.8 fold
HCR = IC50 (aerobic)/IC50 (hypoxia) (MCF-7): > 6.0
cells expressing both γ-H2AX and cleaved PARP (upper right quadrant) ([4]; HCT-116, hypoxia): approximately 11%
cells expressing both γ-H2AX and cleaved PARP (upper right quadrant) ([4]; HCT-116, normoxia): 0.1%
reduction of areas, lengths, paths and joints of tube formation [5]: 70-80%
G1 (%) (HCT-116 cells [6]; HCT-116, hypoxia, 15 µM): 26.2±3.7%
G2/M (%) (HCT-116 cells [6]; HCT-116, hypoxia, 15 µM): 31.4% and 31.4±3.2%
S (%) (HCT-116 cells [6]; HCT-116, hypoxia, 15 µM): 27.3±4.4%
Sub-G1 (%) (HCT-116 cells [6]; HCT-116, hypoxia, 15 µM): 13.1% and 13.1±1.7%
G1 (%) (HCT-116 cells [6]; HCT-116, hypoxia, 30 µM): 33.3±2.4%
G2/M (%) (HCT-116 cells [6]; HCT-116, hypoxia, 30 µM): 16.7% and 16.7±2.5%
S (%) (HCT-116 cells [6]; HCT-116, hypoxia, 30 µM): 25.8±3.8%
Sub-G1 (%) (HCT-116 cells [6]; HCT-116, hypoxia, 30 µM): 24.3% and 24.3±2.8%
G1 (%) (HCT-116 cells [6]; HCT-116, normoxia, 15 µM): 30.9±2.3%
G2/M (%) (HCT-116 cells [6]; HCT-116, normoxia, 15 µM): 51.0% and 51.0±4.2%
S (%) (HCT-116 cells [6]; HCT-116, normoxia, 15 µM): 15.0±5.5%
Sub-G1 (%) (HCT-116 cells [6]; HCT-116, normoxia, 15 µM): 2.7±0.7%
G1 (%) (HCT-116 cells [6]; HCT-116, normoxia, 30 µM): 24.3±4.1%
G2/M (%) (HCT-116 cells [6]; HCT-116, normoxia, 30 µM): 58.3% and 58.3±2.8%
S (%) (HCT-116 cells [6]; HCT-116, normoxia, 30 µM): 12.9±5.2%
Sub-G1 (%) (HCT-116 cells [6]; HCT-116, normoxia, 30 µM): 3.8% and 3.8±1.7%

[O-][n+]1nc(NCCCNc2n[n+]([O-])c3ccccc3[n+]2[O-])nc2ccccc21 [Compound 9b, 3-(3-(1-Oxido-1,2,4-benzotriazin-3-yl)aminopropylamino)-1,2,4-benzotriazine-1,4-dioxide]
IC50 (NCI-H460; [7]): 44.6 ± 4.3 µM
IC50 (NCI-H460; [8]): 21.4 ± 4.8 µM
HCR = IC50 (aerobic)/IC50 (hypoxia) (NCI-H460): 2.1
level of active caspase 3/7 [1]: ~23%
effect on level of active caspase 3/7 [1]: no apparent effect
IC50 (HCT-116; [9]): 53.8 ± 4.7 µM
IC50 (HCT-116; [10]): 28.7 ± 6.7 µM
reduction of areas, lengths, paths and joints of tube formation [5]: 45-50%
Sub-G1 (%) (HCT-116 cells [6]; HCT-116, hypoxia, 15 µM): 4.3%
G1 (%) (HCT-116 cells [6]; HCT-116, hypoxia, 30 µM): 28.1±1.2%
G2/M (%) (HCT-116 cells [6]; HCT-116, hypoxia, 30 µM): 30.2±3.9%
S (%) (HCT-116 cells [6]; HCT-116, hypoxia, 30 µM): 29.3±4.7%
Sub-G1 (%) (HCT-116 cells [6]; HCT-116, hypoxia, 30 µM): 12.2% and 12.2±2.8%
Sub-G1 (%) (HCT-116 cells [6]; HCT-116, normoxia, 15 µM): ~2.8%
G1 (%) (HCT-116 cells [6]; HCT-116, normoxia, 30 µM): 35.0% and 35.0±5.1%
G2/M (%) (HCT-116 cells [6]; HCT-116, normoxia, 30 µM): 48.0% and 48.0±1.9%
S (%) (HCT-116 cells [6]; HCT-116, normoxia, 30 µM): 14.3±4.1%
Sub-G1 (%) (HCT-116 cells [6]; HCT-116, normoxia, 30 µM): 2.1% and 2.1±0.1%

[O-][n+]1nc(NCCCCNc2n[n+]([O-])c3ccccc3[n+]2[O-])nc2ccccc21 [Compound 9c, 3-(4-(1-Oxido-1,2,4-benzotriazin-1-ium-3-yl)aminobutylamino)-1,2,4-benzotriazine-1,4-dioxide]
IC50 (NCI-H460; [7]): > 30 µM
IC50 (NCI-H460; [8]): > 30 µM
IC50 (HCT-116; [9]): > 30 µM
IC50 (HCT-116; [10]): > 30 µM

[O-][n+]1nc(NCCCCCNc2n[n+]([O-])c3ccccc3[n+]2[O-])nc2ccccc21 [Compound 9d, 3-(5-(1-Oxido-1,2,4-benzotriazin-1-ium-3-yl)aminopentylamino)-1,2,4-benzotriazine-1,4-dioxide]
IC50 (NCI-H460; [7]): > 30 µM
IC50 (NCI-H460; [8]): > 30 µM
IC50 (HCT-116; [9]): > 30 µM
IC50 (HCT-116; [10]): > 30 µM

[O-][n+]1nc(NCCCCCCNc2n[n+]([O-])c3ccccc3[n+]2[O-])nc2ccccc21 [Compound 9e, 3-(6-(1-Oxido-1,2,4-benzotriazin-1-ium-3-yl)aminohexylamino)-1,2,4-benzotriazine-1,4-dioxide]
IC50 (NCI-H460; [7]): > 30 µM
IC50 (NCI-H460; [8]): > 30 µM
IC50 (HCT-116; [9]): > 30 µM
IC50 (HCT-116; [10]): > 30 µM

[O-][n+]1nc(NCCCCCCCNc2n[n+]([O-])c3ccccc3[n+]2[O-])nc2ccccc21 [Compound 9f, 3-(7-(1-Oxido-1,2,4-benzotriazin-1-ium-3-yl)aminoheptylamino)-1,2,4-benzotriazine-1,4-dioxide]
IC50 (NCI-H460; [7]): > 30 µM
IC50 (NCI-H460; [8]): > 30 µM
IC50 (HCT-116; [9]): > 30 µM
IC50 (HCT-116; [10]): > 30 µM

[O-][n+]1nc(NCCCCCCCCNc2n[n+]([O-])c3ccccc3[n+]2[O-])nc2ccccc21 [Compound 9g, 3-(8-(1-Oxido-1,2,4-benzotriazin-1-ium-3-yl)aminooctylamino)-1,2,4-benzotriazine-1,4-dioxide]
IC50 (NCI-H460; [7]): > 30 µM
IC50 (NCI-H460; [8]): > 30 µM
IC50 (HCT-116; [9]): > 30 µM
IC50 (HCT-116; [10]): > 30 µM
